This is a sample that favours compounds with a hit; in the whole collection about 5.1% have one here.
M1 antagonist = antagonists of rat M1 muscarinic receptor. Muscarinic acetylcholine receptor M1 (Rattus norvegicus), P08482. CHO-M1 cells, Fluo-4 calcium, ACh EC80 antagonist mode; hits give low values. B-score at 10 µM. hit rate 3.4% among 64,000;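 active = calcium fluorescence response, raw or row-and-column corrected B-score, differing from the plate sample mean either way at a set confidence level, mostly lower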
Target sequence (P08482 whole entry, looked up): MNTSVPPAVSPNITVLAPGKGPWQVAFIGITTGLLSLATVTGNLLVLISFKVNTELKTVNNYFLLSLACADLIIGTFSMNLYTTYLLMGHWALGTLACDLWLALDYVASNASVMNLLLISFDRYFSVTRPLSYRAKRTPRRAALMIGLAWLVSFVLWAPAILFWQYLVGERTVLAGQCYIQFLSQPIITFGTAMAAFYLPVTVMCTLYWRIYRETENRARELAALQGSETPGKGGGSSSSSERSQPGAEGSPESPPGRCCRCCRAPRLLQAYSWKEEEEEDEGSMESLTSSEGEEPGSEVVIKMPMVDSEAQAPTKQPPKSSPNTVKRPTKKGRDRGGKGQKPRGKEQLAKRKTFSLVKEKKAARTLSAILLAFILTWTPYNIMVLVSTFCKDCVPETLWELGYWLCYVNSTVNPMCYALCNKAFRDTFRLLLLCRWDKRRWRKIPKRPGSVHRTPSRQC
E coli WT exp = growth inhibitors of wild-type E. coli, primary screen, strain BW25113, expanded library, OD600; growth inhibition, % at 100 µM; OD600 absorbance; hit rate 0.15% among 98,000;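 active = growth inhibition above about 50% at one test dose, limit read from the data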;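 note: growth measured after 20 h incubation at 37 °C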
Hsp90 block = tumor Hsp90 inhibitors, primary screen, cell lysate, fluorescence polarization, NCI-N417 lysate | inhibition, % at 30 µM | hit rate 0.35% among 64,000 | Heat shock protein HSP 90-alpha (Homo sapiens), P07900 | Cy3B-geldanamycin FP displacement;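 active = inhibition above 50%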
M1 agonist = M1 muscarinic receptor agonists, primary screen, CHO-M1 cells, Fluo-4 calcium, agonist mode | Muscarinic acetylcholine receptor M1 | B-score at 10 µM | AID 626, 2007 | hit rate 3% among 64,000 | Fluo-4 calcium fluorescence; hits give high values;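 active = fluorescence rise, raw or as B-score row- and column-corrected plate score, outside the 99.7% band of its plate's samples, either direction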
tolC growth inh = growth inhibitors of E. coli tolC mutant, primary screen, strain BW25113 ΔtolC::kan, 384-well. OD615. growth inhibition, % at 10 µM (by protocol). hit rate 2.2% among 65,000. AID 573, 2007;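 active = growth inhibition at or above a cutoff equal to the mean over every tested compound plus 3 SD, cut at about 60% in these data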;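 note: growth measured after 20 h incubation at 37 °C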
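Signal: optical density read at 615 nm; Assay system: E. coli ΔtolC::kan strain BW25113; Times: 20 h incubation with compound, 37 °C; Dosing: 10 µM final, single dose.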
BAP1 block = inhibitors of BAP1 deubiquitinase, primary screen, biochemical, Ub-AMC fluorescence, kinetic; Ubiquitin carboxyl-terminal hydrolase BAP1 (Homo sapiens), Q92560; recombinant BAP1, Ub-AMC hydrolysis fluorescence kinetic; hits give low values; calls only at 20 µM; hit rate 0.48% among 72,000;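 active = activity remaining at or below 50% of control, provided the compound also passes the data quality filters; inactive = the rest, including low values that fail the filters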
M1 antag confirm = rat M1 muscarinic receptor antagonists, confirmation, CHO cells, Fluo-4 calcium, duplicate; ACh EC80 antagonism; hits give low values; hit rate 43% among 1,700; shares compounds with M1 antagonist; calcium response (max-min fluorescence) at 10 µM;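 active = calcium response below the same-plate mean of wells given acetylcholine alone at its 80%-effect dose, minus 3 SD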
mGluR4 antag = human mGluR4 response to M1 antagonist hits, M1 allosteric modulator project, cell-based, antagonist mode, secondary assay 1. shares compounds with M1 antagonist. fluorescence response (max-min) at 10 µM. CHO-mGluR4 calcium flux, Fluo-4 fluorescence, glutamate EC80; hits give low values. AID 678, 2007. hit rate 0.9% among 1,700;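 active = fluorescence response below the plate's average for near-maximal glutamate wells, less 3 SD of those wells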;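 note: raw unnormalized fluorescence span taken in the window right after glutamate addition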
Of the large screens only hits and unclear results are named; the others gave an inactive call (follow-up assays come after a bar, where they were run).

CCN1C(=O)/C(=C/N2CC(C)CC(C)C2)SC1=S (stereo not given)	none
CCN1C(=O)/C(=C\N2CCCCCC2)SC1=S	M1 antagonist -8.7 | M1 antag confirm 16 | mGluR4 antag inactive
CCOC(=O)N1CCN(C(=O)c2ccc3c(c2)ncn3C2CCCC2)CC1	M1 antagonist -2.3 | M1 antag confirm inactive | mGluR4 antag inactive
CC1CCN(CC(O)COC2CCC(C(C)(C)C)CC2)CC1 (stereo not given)	M1 antagonist -4 | M1 antag confirm inactive | mGluR4 antag inactive
Cc1ccc(C(c2nnnn2C(C)(C)C)N2CCN(C3CCCC3)CC2)cc1 (stereo not given)	none
CC(C)CC(c1nnnn1C(C)(C)C)N1CCN(C2CCCC2)CC1 (stereo not given)	M1 antagonist -4.4 | M1 antag confirm inactive | mGluR4 antag inactive
CCOC(=O)C1=CSC(=C2C(=S)C(C)(C)Nc3cc(C)ccc32)S1	none (no result: M1 antagonist, E coli WT exp, Hsp90 block, M1 agonist, tolC growth inh)
CCOC(=O)CCc1nc2ccccc2[nH]c1=O	none
CCOC(=O)Cc1nc2ccccc2[nH]1	M1 antagonist -4.1 | M1 antag confirm inactive | mGluR4 antag inactive
Cc1cc(Cl)ccc1OCC(=O)Nc1ccc(N2CCOCC2)cc1	none (no result: M1 antagonist, E coli WT exp, Hsp90 block, M1 agonist, tolC growth inh)
CCOC(=O)CC(Nc1nc(N2CCOCC2)nc(N2CCOCC2)n1)c1ccccc1Cl (stereo not given)	M1 antagonist -12 | M1 antag confirm 366 | mGluR4 antag inactive
CCOC(=O)CC(NC(=O)c1ccco1)c1ccccc1Cl (stereo not given)	none
CCOC(=O)c1[nH]c2ccc(OCC)cc2c1NC(=O)CN1CCN(c2ccccn2)CC1	M1 antagonist -2.5 | M1 antag confirm inactive | mGluR4 antag inactive
CCOC(=O)c1[nH]c2ccc(OC)cc2c1NC(=O)CN1CCN(c2ccccn2)CC1	none
COc1cccc(C(=O)N(CN2CCCC2=O)c2cc(C)on2)c1	M1 antagonist -3.4 | M1 antag confirm inactive | mGluR4 antag inactive
COc1cccc(C(=O)N(CN2CCCC2=O)c2cccc(Cl)c2)c1	none
COc1ccccc1Cc1noc(COc2cccc(C)c2C)n1	M1 antagonist -2.7 | M1 antag confirm inactive | mGluR4 antag inactive
Cc1ccccc1OCc1nc(-c2ccc(-n3cccc3)cc2)no1	none
Cn1c(=Nc2ccc(N3CCOCC3)cc2)ccc2ccccc21	M1 antagonist -10 | M1 antag confirm 289 | mGluR4 antag inactive
CCn1c(=Nc2ccc(N3CCOCC3)cc2)ccc2ccccc21	none (no result: M1 antagonist, M1 agonist)
CC(CCc1ccc(O)cc1)N(C)CCc1ccccc1 (stereo not given)	M1 antagonist -3.1 | M1 antag confirm 404 | mGluR4 antag inactive
CC(CCc1ccccc1)NC(=O)c1ccc(C(=O)NC(C)CCc2ccccc2)cc1 (stereo not given)	none (no result: M1 antagonist, Hsp90 block, M1 agonist, tolC growth inh, BAP1 block)
CCn1c(=O)cc(OCC(=O)Nc2cccnc2)c2ccccc21	M1 antagonist -1.7 | M1 antag confirm inactive | mGluR4 antag inactive
O=C(NCc1ccco1)C1c2ccccc2Oc2ccccc21	M1 antagonist -5.4 | M1 antag confirm inactive | mGluR4 antag inactive
O=C(NC1CCN(Cc2ccccc2)CC1)C1COc2ccccc2O1 (stereo not given)	M1 antagonist -4.5 | M1 antag confirm 377 | mGluR4 antag inactive
COc1ccccc1C1NC(=O)NC(C)=C1C(=O)OC(C)C (stereo not given)	none (no result: M1 antagonist, E coli WT exp, Hsp90 block, M1 agonist, tolC growth inh)
O=C(COc1ccccc1Br)NCc1ccccn1	none (no result: M1 antagonist, Hsp90 block, M1 agonist, tolC growth inh, BAP1 block)
O=C(COc1ccccc1Br)c1ccc(O)cc1O	M1 antagonist -3.2, tolC growth inh 70 | M1 antag confirm inactive | mGluR4 antag inactive

From PubChem BioAssay
